Measurements reported in ChEMBL document CHEMBL1144601, “Synthesis and antiproliferative properties of N3/8-disubstituted 3,8-diazabicyclo[3.2.1]octane analogues of 3,8-bis[2-(3,4,5-trimethoxyphenyl)pyridin-4-yl]methyl-piperazine” (Eur J Med Chem, 2007).

How the values were obtained:
Format in all cases: functional, cell-based
[1] = tested on: CCRF-CEM; experiment: Antiproliferative activity against human CCRF-CEM cells by MTT assay
In short: (§1)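 Exponentially growing cells resuspended in growth medium with serial drug dilutions; viability read by MTT after 96 h at 37 °C, with untreated controls allowed at least three rounds of multiplication. IC50 is the concentration cutting proliferation by 50%, mean ± SD of three independent determinations. Haematological lines were grown in RPMI-1640 with 10% FCS and antibiotics. Solid-tumour lines were grown in their own media with 10% FCS.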

[2] = tested on: WIL2-NS; experiment: Antiproliferative activity against human WIL-2NS cells by MTT assay; in short: as §1
[3] = tested on: CCRF-SB; experiment: Antiproliferative activity against human CCRF-SB cells by MTT assay; in short: as §1
[4] = Antiproliferative activity against human CRL7065 cells by MTT assay; conditions: CRL-7065; in short: as §1
[5] = tested on: SK-MEL-28; experiment: Antiproliferative activity against human SK-MEL-28 cells by MTT assay; in short: as §1
[6] = tested on: MCF7; experiment: Antiproliferative activity against human MCF7 cells by MTT assay; in short: as §1
[7] = tested on: SK-MES-1; experiment: Antiproliferative activity against human SKMES1 cells by MTT assay; in short: as §1
[8] = tested on: HepG2; experiment: Antiproliferative activity against human HepG2 cells by MTT assay; in short: as §1
[9] = tested on: DU-145; experiment: Antiproliferative activity against human DU145 cells by MTT assay; in short: as §1
[10] = tested on: MT4; experiment: Antiproliferative activity against human MT4 cells by MTT assay; in short: as §1

Compound | IC50 [1] [µM] | IC50 [2] [µM] | IC50 [3] [µM] | IC50 [4] [µM] | IC50 [5] [µM] | IC50 [6] [µM] | IC50 [7] [µM] | IC50 [8] [µM] | IC50 [9] [µM] | IC50 [10] [µM]
Oc1cccc(-c2cc(CN3CC4CCC(C3)N4Cc3ccnc(-c4cccc(O)c4)c3)ccn2)c1 | 14 | 28 | 16 | > 100 | > 100 | > 100 | > 100 | > 100 | > 100 | 
CC(=O)Nc1ccc(-c2cc(CN3CC4CCC(C3)N4Cc3ccnc(-c4ccc(NC(C)=O)cc4)c3)ccn2)cc1 | 19 | 30 | 25 | > 100 | 20 | 43 | 22 | 30 | 42 | 18
COc1cccc(-c2cc(CN3CC4CCC(C3)N4Cc3ccnc(-c4cccc(OC)c4)c3)ccn2)c1 | 11 | 13 | 12 | > 100 | 8 | 15 | 8 | 15 | 9 | 
O=[N+]([O-])c1cccc(-c2cc(CN3CC4CCC(C3)N4Cc3ccnc(-c4cccc([N+](=O)[O-])c4)c3)ccn2)c1 | 36 | 63 | 27 | > 100 | 31 | 68 | 30 | 41 | 85 | 
c1ccc(-c2cc(CN3CC4CCC(C3)N4Cc3ccnc(-c4ccccc4)c3)ccn2)cc1 | 8 | 15 | 11 | > 100 | 8 | 9 | 11 | 11 | 8 | 19
Cc1ccc(-c2cc(CN3CC4CCC(C3)N4Cc3ccnc(-c4ccc(C)cc4)c3)ccn2)cc1 | 8 | 26 | 12 | > 100 | 7 | 7 | 8 | 7 | 7 | 
O=C1C2CCC(N2)C(=O)N1Cc1ccccc1 | 85 | > 100 | 88 | > 100 | 96 | 86 | 81 | 92 | 87 | > 100
c1ccc2c(c1)ccc1c(CN3CC4CCC(C3)N4Cc3cccc4c3ccc3ccccc34)cccc12 | 6 | 6 | 9 | 69 | 30 | 54 | 40 | 50 | 41 | 
CC(=O)Nc1cccc(-c2cc(CN3CC4CCC(C3)N4Cc3ccnc(-c4cccc(NC(C)=O)c4)c3)ccn2)c1 | 16 | 25 | 17 | > 100 | 34 | 23 | 33 | 43 | 24 | > 100
COc1ccc(-c2cc(CN3CC4CCC(C3)N4Cc3ccnc(-c4ccc(OC)cc4)c3)ccn2)cc1 | 3 | 6 | 5 | > 100 | 2 | 6 | 3 | 3 | 2 | 4
c1ccc(CN2CC3CCC(C2)N3)cc1 | > 100 | > 100 | > 100 | > 100 | > 100 | > 100 | > 100 | > 100 | > 100 | > 100
